Results on 37 sequences are retold here after the array DNA melting data of Ke et al. (doi:10.1101/2024.01.08.574731).

Data set [1] in a line: folding enthalpy; higher = less favourable; fluorescence melt of hairpins on a sequencing array, two-state fit. To be noted: sodium 0.088 M. In a few lines: (§1)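 Cy3 fluorescence of library hairpins on a sequenced MiSeq flow cell, with annealed Cy3 and quencher oligos, was imaged in 50 mM Na-HEPES pH 8.0, 25 mM NaCl in 2.5 °C steps up to 60 °C. Signals were normalised to pre-quench Cy3 and to control variants. Melting temperature and folding enthalpy came from bootstrapped two-state fits, inverse-variance combined over four replicates. Fitted temperatures were raised by 9.35 °C to match UV melts.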

The nature of data set [2]: melting temperature; fluorescence melt of hairpins on a sequencing array, two-state fit, raised by 9.35 °C to match UV melts. To be noted: sodium 0.088 M. In a few lines: as §1

Turning to GGCACCGAAAGGTTGGCC ((((((....)))..))), the folding enthalpy in data set [1] was -28.1 kcal/mol. Further, in data set [2], the Tm was 53.3 °C.

For CGTGGCGGAAACGCGACG (((.(((....))).))), the folding enthalpy in data set [1] is -35.6 kcal/mol. The Tm in data set [2] came to 57.7 °C.

Regarding GTCGTCGAAAGACCCGAC ((((((....)))..))), the folding enthalpy in data set [1] was -14.5 kcal/mol. Moreover, in data set [2], the Tm amounted to 31.3 °C.

In the case of GCACTCGAAAGAGTCTGC ((((((....)))..))), the folding enthalpy in data set [1] was -19.2 kcal/mol. In addition, the Tm in data set [2] stood at 40.1 °C.

GCACAGGAAACTGTGC ((((((....)))))): the folding enthalpy in data set [1] was -36.1 kcal/mol. The Tm in data set [2] was determined as 67 °C.

In the case of GATCCGTATTCGGATC ((((((....)))))), the folding enthalpy in data set [1] is -39.5 kcal/mol. The Tm in data set [2] amounted to 58.7 °C.

With GCATGTCGAAAGACTGC (((.(((....)))))), in data set [1], the folding enthalpy was -35 kcal/mol. In addition, the Tm in data set [2] was 56.1 °C.

For the sequence GCCATGCGAAAGCCGGGC (((..((....))..))), the folding enthalpy in data set [1] was -26.1 kcal/mol. For the same sequence, in data set [2], the Tm stood at 55.3 °C.

Take GGGATCGAAAGATGCCC ((((((....))).))): in data set [1], the folding enthalpy was -46.8 kcal/mol. Moreover, the Tm in data set [2] came out at 50.3 °C.

Regarding GCCTACGAAAGTACGGGC ((((((....)))..))), in data set [1], the folding enthalpy was -27.2 kcal/mol. The Tm in data set [2] was determined as 46.3 °C.

In the case of GTTAAACGAAAGTTGAAC (((.(((....))).))), the folding enthalpy in data set [1] was -26 kcal/mol. Further, in data set [2], the Tm is 41.7 °C.

With GATCATGGAAACATGACC (.(((((....))))).), the folding enthalpy in data set [1] is -17.4 kcal/mol. Also, the Tm in data set [2] came to 36.1 °C.

For GATCTAGACTAGATC ((((((...)))))), the folding enthalpy in data set [1] is -36.6 kcal/mol. Further, the Tm in data set [2] came out at 40.8 °C.

Turning to GATCTGCCACCAGATC ((((((....)))))), the folding enthalpy in data set [1] is -35.1 kcal/mol. In data set [2], the Tm was 48.7 °C.

Turning to GCAGCCGAAAGGCCTTGC ((((((....)))..))), the folding enthalpy in data set [1] was -10.6 kcal/mol. Besides, the Tm in data set [2] was found to be 35.7 °C.

Turning to GCGCTCCGAAAGGACGC (((.(((....)))))), the folding enthalpy in data set [1] is -33.6 kcal/mol. The Tm in data set [2] came out at 60 °C.

With GCTGCTGGAAACAGCAAC (.(((((....))))).), in data set [1], the folding enthalpy is -12.1 kcal/mol. In addition, the Tm in data set [2] was found to be 44.3 °C.

Turning to GATTGACGAAAGTCCATC (((.(((....))).))), in data set [1], the folding enthalpy was -23 kcal/mol. Also, the Tm in data set [2] came out at 39.3 °C.

Take GTAATGCGAAAGCAGTAC (((.(((....))).))): in data set [1], the folding enthalpy was -30.6 kcal/mol. The Tm in data set [2] worked out at 53.4 °C.

As for GCTTCGCGAAAGCAATGC ((.(.((....)).).)), the folding enthalpy in data set [1] is -16.4 kcal/mol. Further, the Tm in data set [2] worked out at 33.2 °C.

GAAGCCGAAAGGCATTC ((((((....))).))): the folding enthalpy in data set [1] is -11.1 kcal/mol. Further, in data set [2], the Tm came to 40.6 °C.

For the sequence GCACTTGCGAAAGCATGC (((..(((....)))))), the folding enthalpy in data set [1] is -10.8 kcal/mol. Moreover, in data set [2], the Tm came out at 38.6 °C.

As to GGAACCGAAAGGTATCC ((((((....))).))), the folding enthalpy in data set [1] was -18.2 kcal/mol. Besides, in data set [2], the Tm came to 40.8 °C.

On to GAGCTTGAAAAAGCTC ((((((....)))))), for which the folding enthalpy in data set [1] is -41.6 kcal/mol. Moreover, the Tm in data set [2] worked out at 58.1 °C.

Consider GTAGCGCGAAAGCGTTAC (((.(((....))).))), for which the folding enthalpy in data set [1] is -23.1 kcal/mol. Also, the Tm in data set [2] came to 58.3 °C.

For GGGGTAACGAAAGTTCCC (((..(((....)))))), the folding enthalpy in data set [1] is -23.8 kcal/mol. Besides, in data set [2], the Tm stood at 49.9 °C.

As to GATCACCGCAGTGATC ((((((....)))))), in data set [1], the folding enthalpy is -40 kcal/mol. The Tm in data set [2] turned out to be 59 °C.

For GCAGCAACGAAAGTTTGC (((..(((....)))))), the folding enthalpy in data set [1] is -17.1 kcal/mol. For the same sequence, the Tm in data set [2] stood at 35.8 °C.

GGATTAGGAAACTAACCC ((.((((....)))).)): in data set [1], the folding enthalpy was -17.3 kcal/mol. Besides, the Tm in data set [2] amounted to 30.1 °C.

For the sequence GAACCCGAAAGGGCTTC ((((((....))).))), in data set [1], the folding enthalpy was -15 kcal/mol. Further, the Tm in data set [2] turned out to be 46.3 °C.

On to GCCCTACGAAAGTAAGGC (((.(((....))).))), for which the folding enthalpy in data set [1] is -31.3 kcal/mol. Further, the Tm in data set [2] is 47.4 °C.

For CGAACTCGGAAACGATCG (((..(((....)))))), the folding enthalpy in data set [1] was -16.3 kcal/mol. For the same sequence, the Tm in data set [2] stood at 22.9 °C.

As to GGAAGCGAAAGCTTTTCC ((((((....)))..))), in data set [1], the folding enthalpy was -12.2 kcal/mol. Further, in data set [2], the Tm worked out at 33.4 °C.

Turning to GCCGTCGAAAGACATGGC ((((((....)))..))), the folding enthalpy in data set [1] was -23.9 kcal/mol. Also, in data set [2], the Tm was 52.1 °C.

GAAGACGGAAACGTCTCC (.(((((....))))).): in data set [1], the folding enthalpy was -12.6 kcal/mol. Moreover, the Tm in data set [2] was found to be 39.3 °C.

Turning to GATTACGAAAGTAAGATC ((((((....)))..))), the folding enthalpy in data set [1] is -16.2 kcal/mol. Besides, the Tm in data set [2] amounted to 39 °C.

Regarding GTGCTCGGAAACGAGCGC (.(((((....))))).), in data set [1], the folding enthalpy was -19.4 kcal/mol. Further, in data set [2], the Tm came to 64.5 °C.
